Active and inactive are the calls of the source. The calls are words filed in the database; no cut-off is given here.
Legend:
HeLa [1] = experiment: Antiproliferative activity against human HeLa cells after 48 hrs incubation by Alamar Blue assay; assay type: functional, cell-based
Summary of the method: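 HeLa cells seeded at 3 x 10^3 cells/well, exposed to compounds for 48 h; Alamar Blue then added and incubated 3 h at 37 °C, 5% CO2; fluorescence read at 530 nm excitation/590 nm emission. IC50 taken from sigmoid dose-response curve.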

HeLa [2] = experiment: Antiproliferative activity against human HeLa cells at 30 uM after 48 hrs incubation by Alamar Blue assay; assay type: functional, cell-based
Summary of the method: (§1)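 HeLa cells plated at 3 x 10^3 cells/well, treated 48 h at a single concentration (20 or 30 µM as per line); viability by Alamar Blue added for 3 h at 37 °C, 5% CO2, fluorescence at 530 nm ex/590 nm em; percent inhibition of proliferation.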

HeLa [3] = experiment: Antiproliferative activity against human HeLa cells at 20 uM after 48 hrs incubation by Alamar Blue assay; assay type: functional, cell-based; summary of the method: as §1
[4] = molecular target: T1, Dual specificity protein phosphatase 3 (Homo sapiens, UniProt P51452); experiment: Inhibition of Vaccinia H1-related phosphatase (unknown origin) by fluorescence emission assay in presence of 0.001% NP-40
Target sequence in this assay (P51452 whole entry): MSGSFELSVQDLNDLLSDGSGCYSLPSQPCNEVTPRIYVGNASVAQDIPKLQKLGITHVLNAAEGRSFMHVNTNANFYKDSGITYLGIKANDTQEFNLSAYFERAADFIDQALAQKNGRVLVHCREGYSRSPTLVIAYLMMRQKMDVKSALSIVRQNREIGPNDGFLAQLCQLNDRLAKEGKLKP

[5] = molecular target: T1, Dual specificity protein phosphatase 3; settings: 100 uM
Target sequence in this assay (P51452 whole entry, looked up): as the sequence (P51452 whole entry) above

[6] = molecular target: T1, Dual specificity protein phosphatase 3; experiment: Inhibition of Vaccinia H1-related phosphatase (unknown origin) by fluorescence emission assay
Summary of the method: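 Purified VHR (22 ng) preincubated with or without compound 30 min at 37 °C in 50 mM succinate, 1 mM EDTA, 150 mM NaCl, 1 mM DTT, pH 6.0, 0.001% NP-40; reaction begun with 10 µM O-methylfluorescein phosphate, 10 min at 37 °C; product fluorescence at 485 nm ex/530 nm em; IC50 from sigmoid dose-response curve.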
Target sequence in this assay (P51452 whole entry): as above

Row | SMILES | inhibition (HeLa [2]) | inhibition (HeLa [3]) | further results
1 | Cc1cccc(CN/C(CCCCc2ccc(OCc3ccccc3Cl)cc2)=C2\C(=O)OC(CO)C2=O)c1 (stereo unspecified) | – | – | IC50 (HeLa [1]): 10.6 µM
2 | Cc1cccc(CN/C(CCCCc2ccccc2OCc2ccc(Cl)cc2)=C2\C(=O)OC(CO)C2=O)c1 (stereo unspecified) | Active | Active | –
3 | Cc1cccc(CN/C(CCCCc2ccccc2OCc2ccc([N+](=O)[O-])cc2)=C2\C(=O)OC(CO)C2=O)c1 (stereo unspecified) | Active | Active | –
4 | Cc1cccc(CN/C(CCCCc2cccc(OCc3cccc(Cl)c3)c2)=C2\C(=O)OC(CO)C2=O)c1 (stereo unspecified) | Active | Active | –
5 | Cc1cccc(CN/C(CCCCc2ccccc2OCc2ccccc2Cl)=C2\C(=O)OC(CO)C2=O)c1 (stereo unspecified) | Active | Active | –
6 | Cc1cccc(CN/C(CCCCc2ccc(OCc3cccc(Cl)c3)cc2)=C2\C(=O)OC(CO)C2=O)c1 (stereo unspecified) | – | – | IC50 (HeLa [1]): 7.8 µM
7 | Cc1cccc(CN/C(CCCCc2ccc(OCc3ccc(Cl)cc3)cc2)=C2\C(=O)OC(CO)C2=O)c1 (stereo unspecified) | Active | – | –
8 | CCCCCCCCCCCCCCC/C(NCc1cccc(C)c1)=C1/C(=O)OC(CO)C1=O (stereo unspecified) | Active | Active | IC50 [4]: > 100 µM; inhibition [5]: inactive; IC50 [6]: 1.6 µM
9 | Cc1cccc(CN/C(CCCCc2cccc(OCc3ccccc3Cl)c2)=C2\C(=O)OC(CO)C2=O)c1 (stereo unspecified) | Active | Active | –
10 | Cc1cccc(CN/C(CCCCc2ccccc2OCc2ccc(C(F)(F)F)cc2)=C2\C(=O)OC(CO)C2=O)c1 (stereo unspecified) | Active | Active | –
11 | Cc1cccc(CN/C(CCCCc2cccc(OCc3ccc(Cl)cc3)c2)=C2\C(=O)OC(CO)C2=O)c1 (stereo unspecified) | Active | Active | –
12 | Cc1cccc(CN/C(CCCCc2ccccc2OCc2cccc(Cl)c2)=C2\C(=O)OC(CO)C2=O)c1 (stereo unspecified) | Active | Active | –
13 | Cc1cccc(CN/C(CCCCc2ccccc2OCc2ccccc2)=C2\C(=O)OC(CO)C2=O)c1 (stereo unspecified) | Active | Active | –

Source: ChEMBL document CHEMBL3259639, “RE12 derivatives displaying Vaccinia H1-related phosphatase (VHR) inhibition in the presence of detergent and their anti-proliferative activity against HeLa cells” (Bioorg Med Chem, 2014)
